Test results taken from ChEMBL document CHEMBL3734722, “Structural Elucidation of a Small Molecule Inhibitor of Protein Disulfide Isomerase” (ACS Med Chem Lett, 2015).
Active and inactive are the calls of the source. The calls are words filed in the database; no cut-off is given here.

Tests used:
[1] = Intrinsic clearance in mouse liver microsome at 0.5 microM incubated upto 45 mins by LC-MS/MS analysis; type: ADME; conditions: microsomes, 0.75 h
In short: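 Mouse liver microsome incubation; intrinsic clearance expressed as mL/min/g, with 7-ethoxycoumarin as reference compound.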

[2] = Plasma protein binding in mouse at 2000 ng/ml for 4 hrs by LC-MS/MS analysis; type: ADME, cell-free; conditions: read-out: PPB (converted)
PC-12 [3] = test: Neuroprotective activity against rat PC12 cells expressing mutant HTT-Q103 assessed as cell viability by alamar blue assay; type: functional, cell-based
In short: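 PC12 cells stably carrying inducible mutant HTT plasmid (mHTT-Q103); expression induced, causing death within 48 h. Serial-dilution dose–response; after 48 h Alamar blue added and fluorescence read. Data as mean percent of DMSO-treated uninduced cells ± SD; EC50 from curve.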

[4] = Half life in mouse plasma at 1 uM for 120 mins by LC-MS/MS analysis; type: ADME, cell-free
PC-12 [5] = test: Neuroprotective activity against rat PC12 cells expressing mutant HTT-Q103 assessed as increase in cell viability compound preincubated for 0,1,2,or 3 days in PC12 growth medium followed by cells addition measured after 48 hrs by alamar blue assay; type: functional, cell-based
In short: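 Compound held at 37 °C for 0, 1, 2 or 3 days in PC12 growth medium, then aliquots added to induced PC12 mHTT-Q103 cells. After 48 h treatment, Alamar blue added and viability quantified by fluorescence plate reader.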

[6] = target: Protein disulfide-isomerase (Homo sapiens) (UniProt P07237); test: Irreversible binding affinity to PDI catalytic domain a (unknown origin) at 4.5 mM measured after 100 fold dilution for 2 hrs by intrinsic tryptophan fluorescence assay
Chain of Protein disulfide-isomerase (Homo sapiens) (P07237 18-508 limits assumed): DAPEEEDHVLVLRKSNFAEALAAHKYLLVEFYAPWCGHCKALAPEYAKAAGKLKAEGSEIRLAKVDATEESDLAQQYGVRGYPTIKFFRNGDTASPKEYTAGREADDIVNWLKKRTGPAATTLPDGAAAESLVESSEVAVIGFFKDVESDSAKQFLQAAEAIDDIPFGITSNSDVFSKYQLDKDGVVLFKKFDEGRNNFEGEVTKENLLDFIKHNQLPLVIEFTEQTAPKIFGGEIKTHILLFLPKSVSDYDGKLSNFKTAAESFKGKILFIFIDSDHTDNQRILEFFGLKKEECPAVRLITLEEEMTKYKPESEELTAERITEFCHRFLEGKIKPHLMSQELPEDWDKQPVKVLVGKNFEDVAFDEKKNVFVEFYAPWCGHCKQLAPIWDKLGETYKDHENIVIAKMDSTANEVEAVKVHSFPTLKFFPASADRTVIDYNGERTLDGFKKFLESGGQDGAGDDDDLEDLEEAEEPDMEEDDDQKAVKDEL
In short: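 Jump-dilution reversibility test: PDIa (1 mM) incubated with ligand at 4.5 mM, complex diluted 100-fold (to 45 μM ligand, 10 μM PDIa) and dialysed, then Trp emission spectra recorded. Phenylarsine oxide, a covalent vicinal-thiol modifier, processed identically as control.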

[7] = target: Protein disulfide-isomerase (Homo sapiens) (UniProt P07237); test: Binding affinity to PDI catalytic domain a (unknown origin) after 1 hrs by intrinsic tryptophan fluorescence assay
In short: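 PDIa intrinsic Trp fluorescence recorded with varying securinine concentrations; emission spectra taken and intensity at 330 nm normalized; Kd derived from concentration-dependent quenching.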

## CCOc1ccc2ccc(=O)oc2c1 [ETHOXYCOUMARIN]
[1]
  CLint: 24.58 mL/min/g

## CC(=O)CC(c1ccccc1)c1c(O)c2ccccc2oc1=O (stereo not given) [WARFARIN]
[2]
  fraction unbound at 4 h, 2000 ng/ml: 0.06

## CC(C)C1OCCN1CC1COC2(CCCCC2)O1 (stereo not given)
PC-12 [3]
  Activity: inactive

## O=C1C=C2C=C[C@H]3C[C@@]2(O1)[C@H]1CCCCN31
PC-12 [3]
  EC50: 3.3 µM
[4]
  half-life at 1 µM: 96 min
[1]
  CLint: 8.3 mL/min/g
PC-12 [5]
  Activity: Active
[6]
  Activity: Active
[7]
  Activity: Dose-dependent effect
[2]
  fraction unbound at 4 h, 2000 ng/ml: 0.51
